{"data": "Published values collected from several papers", "cell line": "HT-29", "read-out": "cell growth or viability"}
{"Structure (SMILES)": "Cc1ccc2c(c1)C(=NNc1nc3ccccc3n(C)c1=O)C(=O)N2", "setting": "30 µM", "quantity": "inhibition", "value": "47.6%"}
{"Structure (SMILES)": "Cc1cc(C)n(C(=S)[S][Au][PH](CCCCCC[PH]([Au][S]C(=S)n2nc(C)cc2C)(c2ccccc2)c2ccccc2)(c2ccccc2)c2ccccc2)n1", "quantity": "GI50", "value": "0.458 µM"}
{"Structure (SMILES)": "COc1cccc(Oc2ccccc2NC(=O)CNC(=O)c2cccc3ccccc23)c1", "assay": "SRB", "setting": "48 h", "quantity": "GI50", "value": "0.11 µM"}
{"Structure (SMILES)": "Cn1c(=O)c(NN=C2C(=O)Nc3ccc(F)cc32)nc2ccccc21", "setting": "30 µM", "quantity": "inhibition", "value": "48.1%"}
{"Structure (SMILES)": "COc1ccc(C(=O)/C=C/c2cc3c(cc2Br)OCO3)cc1S(N)(=O)=O", "assay": "SRB", "setting": "48 h", "quantity": "GI50", "value": "1.9 µM"}
{"Structure (SMILES)": "CC/C(=C(\\c1ccccc1)c1ccc(OCCN(C)C)cc1)c1ccccc1", "assay": "ATP luminescence", "setting": "72 h", "quantity": "EC90", "value": "8.4 µM"}
{"Structure (SMILES)": "CCN(CC)CCNC(=O)c1c(C)[nH]c(/C=C2\\C(=O)Nc3ccc(F)cc32)c1C", "setting": "30 µM", "quantity": "inhibition", "value": "59.5%"}
{"Structure (SMILES)": "COc1ccc(C(=O)/C=C/c2cccc(Br)c2)cc1S(N)(=O)=O", "assay": "SRB", "setting": "48 h", "quantity": "GI50", "value": "1.6 µM"}
{"Structure (SMILES)": "S=C([S][Au-][P+](CCCCCC[P+]([Au-][S]C(=S)n1cccn1)(c1ccccc1)c1ccccc1)(c1ccccc1)c1ccccc1)n1cccn1", "quantity": "GI50", "value": "0.642 µM"}
